Screening results deposited in PubChem by Sanford-Burnham Center for Chemical Genomics.
Apaf1 activ: human Apaf-1 activation; activity change, negative = activation, % at 20 µM; AID 489031; Apaf-1 apoptosome caspase-3 activation, DEVD-Rh110 fluorescence; hits give low values; O14727; actives 0.31% (n = 330,000);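 active means activity change at or below -40% at 20 µM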
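Material: reconstituted apoptosome of Apaf-1, cytochrome c, caspase-9, procaspase-3; times: 30 min preincubation, 50 min reaction, room temperature; measured by: fluorescence, 540 nm emission, 480 nm excitation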
Rh110 act interf: Rh110 signal interference in Apaf-1 activator counter-screen; shares compounds with Apaf1 activ; Rh110 fluorescence interference, quenched caspase reaction, Ex480/Em540; fluorescence interference (activity change), % at 20 µM, hits read low; 980 tested, under 10 active;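 active means mean activity change at or below -40% when tested at 20 µM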
Apaf-1 act conf2: confirmation of human Apaf-1 activators; shares compounds with Apaf1 activ; actives 5% (n = 980); reconstituted apoptosome caspase-3 activity, DEVD-Rh110 fluorescence; hits give low values; activity change, negative = activation, % at 20 µM;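 active means mean activity change at or below -40%, meaning activation of 40% or more, at 20 µM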
Large screens that a line does not name were inactive (follow-up assays come after a bar, where shown). Not all results are given here.

COc1cc(OC)cc(-c2sc3ccc(OC)cc3c2-c2ccc(OCCN3CCCCC3)cc2)c1	none
Clc1cccc(Cl)c1CNC1CCCC1	Apaf1 activ -48 | Rh110 act interf inactive | Apaf-1 act conf2 inactive
CC(=O)NC1=C(N(C)C2CCS(=O)(=O)C2)C(=O)c2ccccc2C1=O (stereo not given)	none
C[C@@H](CN1C2=NC[C@H](Cc3ccccc3)N2C[C@H]1Cc1ccc(O)cc1)NC(=O)CCC1CCCCC1	none
COc1ccc(-c2nn(-c3ccccc3)cc2/C=C(\C#N)C(N)=O)cc1[N+](=O)[O-]	Apaf1 activ -53 | Rh110 act interf inactive | Apaf-1 act conf2 inactive
CC(=O)N1CCc2c(sc(NC(=O)c3cccc(N4C(=O)CCC4=O)c3)c2C(N)=O)C1	none
Cc1cccc(C)c1NC(=O)CSCC(=O)c1ccc(O)c(O)c1	Apaf1 activ -161 | Rh110 act interf inactive | Apaf-1 act conf2 inactive
CC1=NN(c2ccc(C)cc2C)C(=O)C1C(c1cccc(O)c1)C1C(=O)N(c2ccc(C)cc2C)N=C1C (stereo not given)	none
[O-]/C(=C(\C(=S)Nc1cccc2ccccc12)[n+]1ccccc1)c1ccc(Cl)s1	none
COc1ccc2oc(C)c(C(=O)Cn3ccnc3)c2c1	Apaf1 activ -246 | Rh110 act interf inactive | Apaf-1 act conf2 inactive
CNC[C@H](Cc1cccc2ccccc12)NC[C@H](CCSC)NCC1CCC(C(C)(C)C)CC1 (stereo not given in full)	none
CC(C)(C)c1cc(CCC(=O)Nc2ccncc2)cc(C(C)(C)C)c1O	Apaf1 activ -450 | Rh110 act interf inactive | Apaf-1 act conf2 inactive
O=C1CN(C(=O)c2cnccn2)c2ccccc2N1	Apaf1 activ -47 | Rh110 act interf inactive | Apaf-1 act conf2 inactive
CC(Nc1cccc2ccccc12)C(=O)N/N=C/c1ccccn1 (stereo not given)	none
CCCCCCSc1ccc(-c2nc3cnccn3c2NCCCC)cc1	none
Cc1ccc(N(C)S(=O)(=O)c2cccc(C(=O)Nc3ccc(C)cn3)c2)cc1	none
CN(C)c1cccc2c1c(NC(=O)Nc1ccccc1)nn2C	none
CC(C)CCC(C)N=Cc1c(O)n(Cc2ccccc2)c(=O)c2ccccc12 (stereo not given)	none
CC(Sc1ccc2ccccc2n1)C(=O)O (stereo not given)	none
COc1ccc(-c2cc(=O)n(CCC#N)[nH]2)cc1	none
COc1ccc(C2C(C#N)=C(N)OC(C(C)(C)C)=C2C#N)cc1OC (stereo not given)	Apaf1 activ -51 | Rh110 act interf inactive | Apaf-1 act conf2 inactive
COc1ccc(-c2cc(=O)[nH][nH]2)cc1OC	none
CC1=C(C#N)C(=O)N(C2CCS(=O)(=O)C2)C(=O)/C1=C\c1ccco1 (stereo not given)	none
O=C1C(N2CCOCC2)=C(n2nnc3ccccc32)C(=O)c2ccccc21	none
CCCCCCCCCCOC(=O)Cn1c(COc2ccccc2)[n+](C)c2ccccc21	none
CN1c2cccc3cccc(c23)N(C)C1(C)C	none
CC(C)[n+]1ccn(C2=C([O-])c3ccccc3C(=O)/C2=N\S(=O)(=O)c2ccccc2)c1	none
CC1CCCC(NC(=O)COC(=O)CCC(=O)c2cccs2)C1C (stereo not given)	Apaf1 activ -273 | Rh110 act interf inactive | Apaf-1 act conf2 inactive
O=C(O)c1cccc(CN2C(=O)CSC2=O)c1	Apaf1 activ -52 | Rh110 act interf inactive | Apaf-1 act conf2 inactive
CCN(CC)S(=O)(=O)c1ccc(N/N=C(\C)c2ccc3c(c2)OCO3)c([N+](=O)[O-])c1	Apaf1 activ -41 | Rh110 act interf inactive | Apaf-1 act conf2 inactive
N=c1n(Cc2ccccc2)c2ccccc2n1CC(O)COc1ccc(Cl)cc1Cl (stereo not given)	none
Cc1cc(C)c(S(=O)(=O)/N=C2/C=C(SCC(=O)O)C(=O)c3ccccc32)cc1C	none
CC(C)CCn1c(CN2CCOCC2)nc2c1c(=O)n(C)c(=O)n2C	Apaf1 activ -44 | Rh110 act interf inactive | Apaf-1 act conf2 inactive
COc1cc(/C=C2/C(=O)N(c3ccc([N+](=O)[O-])cc3)N=C2N2CCOCC2)ccc1O	none
c1ccc(-c2cn3nc4c(nc3n2)CCCC4)cc1	none
COc1ccc(C2CC(=O)N3CN(c4ccc(C)c(Cl)c4)CSC3=C2C#N)cc1 (stereo not given)	none
C/C(CCN1CCc2nc(-c3ccccc3)c(-c3ccccc3)cc2C1)=N\OC[C@@H](C)[C@H](OCc1ccccc1)C(C)C	none
O=C(c1ccccc1)C(O)c1ccccc1 (stereo not given)	Apaf1 activ -40.9 | Rh110 act interf inactive | Apaf-1 act conf2 inactive
COc1ccc(N2C(=O)CC(N(CCc3ccc(OC)c(OC)c3)C(=S)Nc3ccccc3)C2=O)cc1 (stereo not given)	Apaf1 activ -41 | Rh110 act interf inactive | Apaf-1 act conf2 inactive
Cc1[nH]c(=O)[nH]c(=O)c1S(=O)(=O)N1CCN(c2ccccc2F)CC1	Apaf1 activ -517 | Rh110 act interf inactive | Apaf-1 act conf2 inactive
Cc1ccnc2c1ccc1c(C)ccnc12	none
Cc1nc(C(=O)NNC(=O)Nc2ccccc2)cs1	none
Cc1ccc(C)c(-n2ccnc2SCC(=O)O)c1	Apaf1 activ -464.7 | Rh110 act interf inactive | Apaf-1 act conf2 inactive
Clc1ccc(/C=N/Nc2ncnc3ccccc23)cc1Cl	none
CCCCNc1c(-c2ccc(OC)c(Sc3ccc(OC)cc3)c2)nc2cnccn12	none
Oc1ccc(C=Nc2cccc3ccccc23)c(O)c1	none
CCCCCCOc1ccc(/C(C)=N/NC2=NCCN2)cc1[N+](=O)[O-]	none
CCCC(=O)OCCNc1cc(SCc2ccco2)c2nonc2c1[N+](=O)[O-]	none
Cc1ccc(Nc2nc(N)c([N+](=O)[O-])c(NCc3ccco3)n2)cc1	Apaf1 activ -443 | Rh110 act interf inactive | Apaf-1 act conf2 inactive
C#CCOCCOCCOCCNc1nc(N2CCN(C(=O)[C@H]([C@@H](C)CC)n3cc([C@@H](N)CC(C)C)nn3)CC2)nc(N2CCN(C(=O)[C@H](Cc3cc4ccccc4[nH]3)n3cc([C@@H](N)Cc4ccc(O)cc4)nn3)CC2)n1	none
N#CC1(NC(=O)COC(=O)c2cc(O)c3ccccc3c2O)CCCCC1	none
COc1ccccc1NC(=O)C1=C(C)Nc2nnnn2C1c1cccc(C)c1 (stereo not given)	Apaf1 activ -71 | Rh110 act interf inactive | Apaf-1 act conf2 inactive
CCCCCN(C(=O)NC(=O)Nc1nncs1)S(C)(=O)=O	Apaf1 activ -46 | Rh110 act interf inactive | Apaf-1 act conf2 inactive
COc1ccc(N2CC(C(=O)N/N=C/c3cc([N+](=O)[O-])ccc3O)CC2=O)cc1 (stereo not given)	Apaf1 activ -318 | Rh110 act interf inactive | Apaf-1 act conf2 inactive
CCOc1cc(C2C(C(C)=O)=C(O)C(=O)N2CCc2c[nH]c3ccccc23)ccc1O (stereo not given)	none
